Measured values: ChEMBL document CHEMBL3611968, “Reengineered tricyclic anti-cancer agents” (Bioorg Med Chem, 2015)
Activity calls are given as the source filed them. No cut-off for these calls is given here.

How the values were obtained:
NCI-H1650 = test: Cytotoxicity against human NCI-H1650 cells assessed as growth inhibition after 48 hrs by MTT assay; format: functional
In short: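 H1650 cells were exposed to drug for 48 h at five concentrations bracketing 1–40 μM in 10 μM steps, with MTT read-out. GI50 is given only where the data form a sigmoidal dose response.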

[1] = molecular target: T1, D(4) dopamine receptor (Homo sapiens) (UniProt P21917); test: Binding affinity to dopamine D4 receptor (unknown origin) at 0.1 mM by radioligand displacement assay relative to control
T1 sequence (whole entry): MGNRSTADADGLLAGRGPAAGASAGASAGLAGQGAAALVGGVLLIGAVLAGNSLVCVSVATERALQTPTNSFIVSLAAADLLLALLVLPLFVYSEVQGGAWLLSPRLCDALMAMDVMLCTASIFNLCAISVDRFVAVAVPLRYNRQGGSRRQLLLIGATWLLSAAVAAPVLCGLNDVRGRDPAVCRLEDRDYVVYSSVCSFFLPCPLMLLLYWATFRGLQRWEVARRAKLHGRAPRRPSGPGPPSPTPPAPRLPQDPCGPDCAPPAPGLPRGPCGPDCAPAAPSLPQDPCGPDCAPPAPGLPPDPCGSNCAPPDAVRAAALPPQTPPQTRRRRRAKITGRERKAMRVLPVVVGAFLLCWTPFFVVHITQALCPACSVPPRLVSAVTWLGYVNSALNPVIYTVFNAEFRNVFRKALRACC

[2] = molecular target: D(3) dopamine receptor (Homo sapiens) (UniProt P35462); test: Binding affinity to dopamine D3 receptor (unknown origin) at 0.1 mM by radioligand displacement assay relative to control
Sequence of D(3) dopamine receptor (Homo sapiens) (P35462 whole entry): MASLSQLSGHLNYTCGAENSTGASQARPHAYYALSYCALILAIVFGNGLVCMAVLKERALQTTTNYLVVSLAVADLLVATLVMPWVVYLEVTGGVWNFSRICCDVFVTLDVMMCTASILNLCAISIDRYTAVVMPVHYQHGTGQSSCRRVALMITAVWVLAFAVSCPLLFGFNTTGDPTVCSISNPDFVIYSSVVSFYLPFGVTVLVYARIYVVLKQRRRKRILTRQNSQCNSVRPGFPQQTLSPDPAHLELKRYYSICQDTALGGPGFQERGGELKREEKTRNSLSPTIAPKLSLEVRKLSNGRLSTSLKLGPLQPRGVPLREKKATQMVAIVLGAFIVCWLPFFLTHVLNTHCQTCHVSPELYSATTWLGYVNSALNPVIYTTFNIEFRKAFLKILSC

[3] = molecular target: D(1A) dopamine receptor (Homo sapiens) (UniProt P21728); test: Binding affinity to dopamine D1 receptor (unknown origin) at 0.1 mM by radioligand displacement assay relative to control
Sequence of D(1A) dopamine receptor (Homo sapiens) (P21728 whole entry): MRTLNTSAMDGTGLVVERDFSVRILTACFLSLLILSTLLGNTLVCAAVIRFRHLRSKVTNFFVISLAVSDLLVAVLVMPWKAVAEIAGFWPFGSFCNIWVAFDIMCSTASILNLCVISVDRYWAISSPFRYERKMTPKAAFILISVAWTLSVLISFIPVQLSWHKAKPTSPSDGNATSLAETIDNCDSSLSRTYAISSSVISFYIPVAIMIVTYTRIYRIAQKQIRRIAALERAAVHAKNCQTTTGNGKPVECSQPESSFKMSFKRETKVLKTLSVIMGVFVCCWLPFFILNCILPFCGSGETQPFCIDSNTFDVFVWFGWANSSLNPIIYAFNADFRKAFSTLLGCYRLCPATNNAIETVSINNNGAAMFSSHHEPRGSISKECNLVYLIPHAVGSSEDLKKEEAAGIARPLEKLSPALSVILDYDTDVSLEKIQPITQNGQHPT

[4] = molecular target: D(2) dopamine receptor (Homo sapiens) (UniProt P14416); test: Binding affinity to dopamine D2 receptor (unknown origin) at 0.1 mM by radioligand displacement assay relative to control
Sequence of D(2) dopamine receptor (Homo sapiens) (P14416 whole entry): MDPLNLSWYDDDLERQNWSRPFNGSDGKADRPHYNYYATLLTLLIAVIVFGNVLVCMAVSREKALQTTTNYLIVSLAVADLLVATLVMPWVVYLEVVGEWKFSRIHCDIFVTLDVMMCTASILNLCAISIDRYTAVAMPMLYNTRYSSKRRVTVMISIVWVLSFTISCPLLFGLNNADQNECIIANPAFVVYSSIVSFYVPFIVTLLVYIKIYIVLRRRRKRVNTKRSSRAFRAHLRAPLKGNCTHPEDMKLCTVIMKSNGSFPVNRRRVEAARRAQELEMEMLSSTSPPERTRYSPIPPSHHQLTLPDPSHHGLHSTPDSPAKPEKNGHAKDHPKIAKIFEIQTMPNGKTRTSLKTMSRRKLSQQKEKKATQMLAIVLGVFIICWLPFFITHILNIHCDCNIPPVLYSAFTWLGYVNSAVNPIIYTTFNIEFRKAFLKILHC

[5] = molecular target: D(1B) dopamine receptor (Homo sapiens) (UniProt P21918); test: Binding affinity to dopamine D5 receptor (unknown origin) at 0.1 mM by radioligand displacement assay relative to control
Sequence of D(1B) dopamine receptor (Homo sapiens) (P21918 whole entry): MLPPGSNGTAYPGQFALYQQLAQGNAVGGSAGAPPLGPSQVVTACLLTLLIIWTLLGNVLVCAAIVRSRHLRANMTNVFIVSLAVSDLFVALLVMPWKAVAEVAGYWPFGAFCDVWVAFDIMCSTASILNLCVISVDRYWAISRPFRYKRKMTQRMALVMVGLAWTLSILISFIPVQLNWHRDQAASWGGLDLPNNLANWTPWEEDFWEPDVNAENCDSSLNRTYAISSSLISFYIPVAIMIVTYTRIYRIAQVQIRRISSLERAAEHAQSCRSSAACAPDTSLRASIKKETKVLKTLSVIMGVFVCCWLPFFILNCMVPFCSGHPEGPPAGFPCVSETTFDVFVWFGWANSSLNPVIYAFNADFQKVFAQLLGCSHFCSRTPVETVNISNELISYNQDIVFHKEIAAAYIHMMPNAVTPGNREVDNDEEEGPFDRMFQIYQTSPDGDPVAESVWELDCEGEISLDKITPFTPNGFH

**Q.** With `O=S(=O)(NCCNC1c2ccccc2CCc2ccccc21)c1ccc(OC(F)(F)F)cc1` as the compound, how does the GI50 (NCI-H1650; NCI-H1650, 48 h) read?
**A.** 25 µM

**Q.** How did the GI50 (NCI-H1650; NCI-H1650, 48 h) turn out when `O=S(=O)(NCCCN1c2ccccc2Sc2ccc(Cl)cc21)c1ccc(Oc2ccccc2)cc1` was run?
**A.** > 40 µM

**Q.** With `O=S(=O)(NCCCN1c2ccccc2CCc2ccccc21)c1cnc(Cl)c(Br)c1` as the compound, how does the GI50 (NCI-H1650; NCI-H1650, 48 h) read?
**A.** > 40 µM

**Q.** With `O=S(=O)(NCCCN1c2ccccc2CCc2ccccc21)N1CCOCC1` as the compound, how does the GI50 (NCI-H1650) read?
**A.** inactive

**Q.** With `CC(=O)Nc1ccc(S(=O)(=O)NCCCN2c3ccccc3CCc3ccc(Cl)cc32)cc1` as the compound, how does the GI50 (NCI-H1650; NCI-H1650, 48 h) read?
**A.** 15 µM

**Q.** `COc1ccc(OC(=O)NCCCN2c3ccccc3Sc3ccc(Cl)cc32)cc1` was tested. Which GI50 (NCI-H1650) did it give?
**A.** inactive

**Q.** With `N#Cc1ccc(S(=O)(=O)NCCC=C2c3ccccc3CCc3ccccc32)cc1` as the compound, how does the GI50 (NCI-H1650; NCI-H1650, 48 h) read?
**A.** 25 µM

**Q.** Which GI50 (NCI-H1650) does the source give for `CN(CCN1c2ccccc2Sc2ccc(Cl)cc21)S(=O)(=O)c1ccc(Cl)cc1` here?
**A.** inactive

**Q.** `O=S(=O)(c1ccc(Cl)cc1)N1CCC(=C2c3ccccc3CCc3ccccc32)CC1` was tested. Which GI50 (NCI-H1650) did it give?
**A.** inactive

**Q.** `O=S(=O)(N[C@H]1CCC[C@@H](N2c3ccccc3CCc3ccccc32)C1)c1ccc(OC(F)(F)F)cc1` was tested. Which GI50 (NCI-H1650; NCI-H1650, 48 h) did it give?
**A.** 25 µM

**Q.** Which GI50 (NCI-H1650; NCI-H1650, 48 h) does the source give for `CC(CNS(=O)(=O)c1ccc(OC(F)(F)F)cc1)CN1c2ccccc2CCc2ccccc21` (stereo not drawn) here?
**A.** 20 µM

**Q.** Which GI50 (NCI-H1650; NCI-H1650, 48 h) does the source give for `O=S(=O)(NC1CCC(=C2c3ccccc3CCc3ccccc32)CC1)c1ccc(Cl)cc1` (stereo not drawn) here?
**A.** 20 µM

**Q.** Which GI50 (NCI-H1650; NCI-H1650, 48 h) does the source give for `O=S(=O)(NCCCN1c2ccccc2OCc2cccnc21)c1ccc(Cl)cc1` here?
**A.** > 40 µM

**Q.** `O=S(=O)(NCCN1c2ccccc2CCc2ccc(Cl)cc21)c1ccc(Cl)cc1` was tested. Which GI50 (NCI-H1650; NCI-H1650, 48 h) did it give?
**A.** 19.1 µM

**Q.** How did the GI50 (NCI-H1650; NCI-H1650, 48 h) turn out when `N#Cc1ccc(S(=O)(=O)NCCCN2c3ccccc3CCc3ccc(Cl)cc32)cc1` was run?
**A.** 20 µM

**Q.** How did the GI50 (NCI-H1650; NCI-H1650, 48 h) turn out when `O=S(=O)(N[C@H]1CC[C@@H](N2c3ccccc3CCc3ccccc32)CC1)c1ccc(OC(F)(F)F)cc1` was run?
**A.** > 40 µM

**Q.** `O=S(=O)(NCCCN1c2ccccc2CCc2ccc(Cl)cc21)c1ccc(F)cc1` was tested. Which GI50 (NCI-H1650; NCI-H1650, 48 h) did it give?
**A.** > 40 µM

**Q.** `O=S(=O)(NCCCN1c2ccccc2CCc2cncnc21)c1ccc(OC(F)(F)F)cc1` was tested. Which GI50 (NCI-H1650; NCI-H1650, 48 h) did it give?
**A.** > 40 µM

**Q.** What does the source list for `Cc1ccc(S(=O)(=O)NCCCN2c3ccccc3CCc3ccc(Cl)cc32)cc1`?
**A.** inhibition [1]: < 5%; GI50 (NCI-H1650; NCI-H1650, 48 h): > 40 µM; inhibition [2]: < 5%; inhibition [3]: < 5%; inhibition [4]: < 5%; inhibition [5]: < 10%

**Q.** Which GI50 (NCI-H1650; NCI-H1650, 48 h) does the source give for `O=S(=O)(NCCCN1c2ccccc2CCc2ncccc21)c1ccc(Cl)cc1` here?
**A.** 30 µM

**Q.** With `O=S(=O)(NCCCN1c2ccccc2CCc2ccc(Cl)cc21)C1CCCCC1` as the compound, how does the GI50 (NCI-H1650) read?
**A.** inactive

**Q.** For `O=S(=O)(NCCCN1c2ccccc2CCc2ccc(Cl)cc21)c1ccc(Cl)cc1`, which GI50 (NCI-H1650; NCI-H1650, 48 h) is on record?
**A.** 20 µM

**Q.** Which GI50 (NCI-H1650) does the source give for `CN(CCCN1c2ccccc2Sc2ccc(Cl)cc21)S(=O)(=O)c1ccc(Cl)cc1` here?
**A.** inactive

**Q.** `O=S(=O)(NCCCN1c2ccccc2CCc2ccc(Cl)cc21)c1cc(Cl)c(Cl)s1` was tested. Which GI50 (NCI-H1650; NCI-H1650, 48 h) did it give?
**A.** 18 µM

**Q.** How did the GI50 (NCI-H1650; NCI-H1650, 48 h) turn out when `COc1ccc(S(=O)(=O)NCCCN2c3ccccc3CCc3ccc(Cl)cc32)cc1` was run?
**A.** 24.4 µM

**Q.** With `O=S(=O)(NCCCN1c2ccccc2CCc2ccccc21)c1cccnc1` as the compound, how does the GI50 (NCI-H1650) read?
**A.** inactive

**Q.** Which GI50 (NCI-H1650; NCI-H1650, 48 h) does the source give for `O=C1COc2ccc(S(=O)(=O)NCCCN3c4ccccc4CCc4ccccc43)cc2N1` here?
**A.** 22 µM

**Q.** For `O=S(=O)(N[C@H]1CC[C@H](N2c3ccccc3CCc3ccccc32)CC1)c1ccc(OC(F)(F)F)cc1`, which GI50 (NCI-H1650; NCI-H1650, 48 h) is on record?
**A.** 10 µM
